Experimental data gathered from unrelated publications.
Target: STE20-like serine/threonine-protein kinase (SLK, Homo sapiens, UniProt Q9H2G2)

| Compound | read-out | method | tested at | remaining binding |
| --- | --- | --- | --- | --- |
| Cc1nc(Cc2cccc(C(F)(F)F)c2)sc1-c1ccc(C(N)=O)nc1 | cell-free assay | competition with immobilised ligand | 1 µM | 100% |
| COc1ccnn2ncc(-c3ccnc(N(C)C)n3)c12 | binding |  | 1 µM | 86% |
| O=C(c1ccc(Nc2ncc(Cl)c(-c3ccc(Cl)s3)n2)cc1)N1CCC(N2CCCC2)CC1 | binding | competition with immobilised ligand | 1 µM | 1.2% |
| C=CC(=O)N1CCC(C(=O)NCC(=O)N2CCN(c3nc(-c4cnc(N)nc4C(F)F)nc(N4CCOCC4)n3)CC2)CC1 | binding | competition with immobilised ligand | 1 µM | 80% |
| O=C(Nc1c[nH]nc1C(=O)NC1CCNCC1)c1cc(F)cc(F)c1 | binding | competition with immobilised ligand | 1 µM | 100% |
| c1cncc(-c2cccc(Nc3nccc(NC4CCCCC4)n3)c2)c1 | binding | competition with immobilised ligand | 10 µM | 19% |
| c1cnn2ncc(-c3ccnc(N4CCC45COC5)n3)c2c1 | binding |  | 1 µM | 100% |
| CCOC(=O)c1cc2cc(-c3cc(C(=O)NCc4ccc(C(=O)O)cc4)nn3C)ccc2[nH]1 | cell-free assay | competition with immobilised ligand | 0.1 µM | 98% |
| CC1CCCN1c1nccc(-c2cnn3ncccc23)n1 (stereo not drawn) | binding |  | 1 µM | 100% |
| c1ccc(N2CCN(Cc3nc4ccccc4[nH]3)CC2)nc1 | binding | competition with immobilised ligand | 1 µM | 93% |
| COc1ncc2cc3ccccc3nc2c1C#N | cell-free assay | competition with immobilised ligand | 5 µM | 89% |
| Cc1cnc(Nc2ccc(C(=O)N3CCC(N4CCCC4)CC3)cc2)nc1-c1cc2ccccc2s1 | binding | competition with immobilised ligand | 1 µM | 0.4% |
| Cc1nc(N2CC[C@@H](O)C2)ncc1-c1cc(C(F)(F)F)cc2[nH]ncc12 | binding | competition with immobilised ligand | 1 µM | 98% |
| CN(CCCC(F)(F)F)c1nccc(-c2cnn3ncccc23)n1 | binding |  | 1 µM | 85% |
| COc1cnc(Nc2cccc(S(N)(=O)=O)c2)nc1N1CCN(c2ccccc2)CC1 | binding | competition with immobilised ligand | 1 µM | 99% |
| C[C@@H]1CN(c2cc(-c3n[nH]c4ccc(OC5(C)CC5)cc34)ncn2)C[C@H](C)O1 | cell-free assay | competition with immobilised ligand | 0.1 µM | 98% |
| C[C@H]1CCN(c2nccc(-c3cnn4ncccc34)n2)C1 | binding |  | 1 µM | 96% |
| O=C(NCCCN1CCOCC1)c1ccc(Nc2ncc(Cl)c(-c3ccc(Cl)s3)n2)cc1 | binding | competition with immobilised ligand | 1 µM | 8% |
| COc1cnc(Nc2cccc(S(N)(=O)=O)c2)nc1N1CCN(c2ccccc2)C(=O)C1 | binding | competition with immobilised ligand | 1 µM | 100% |
| Cc1c(NC(=O)c2cc(C(N)=O)nc3cc(F)ccc23)c(C(F)(F)F)nn1Cc1ccc(C(C)(C)C)cc1 | cell-free assay | competition with immobilised ligand | 1 µM | 100% |
| N[C@@H]1CCN(c2nccc(-c3cnn4ncccc34)n2)C1 | binding |  | 1 µM | 83% |
